# Assay outcomes: PubChem BioAssay, several laboratories
# A selection: hits, their analogues and other compounds. The true share with any hit is near 4.8%.
# NF-kB expr up – activators of NF-kB expression in neurons, primary screen, cell-based, HTS. 190,000 compounds, 1.6% hits. AID 1239, 2008. human neuronal cells, NF-kB reporter expression; active compounds read high. fold change at 12.5 µM; in the data active = fold change above about 3.3
# APP transl inh – inhibitors of APP translation via 5'UTR reporter, primary screen, APP 5'UTR luciferase, SH-SY5Y cells; SH-SY5Y APP 5'UTR-luciferase reporter, luminescence; inhibition, % at 2 µM; 190,000 compounds, 0.82% hits; AID 1285, 2008;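 active = inhibition above a set limit, derived from the sample mean plus 3 SD, cut at about 45% in these data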
# STAT1 activator – STAT1 signaling activators, primary screen, cell-based, HTS, luciferase reporter | NIH 3T3 STAT1-luciferase reporter, IFN-gamma, luminescence; 100% = IFN-gamma alone, no compound | activation (% of control), % at 5.5 µM | 200,000 compounds, 2.6% hits;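 active = activation above the screen-wide mean activation plus 3 SD, cut at about 130% in these data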
# FLuc inh counter – firefly luciferase enzyme inhibitors, primary screen, artefact control for luciferase-based inhibitor screens, biochemical, luminescence, ATPLite. 200,000 compounds, 1.5% hits. inhibition, % at 10 µM. 10 min;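 active = inhibition above about 50% when tested at 10 µM, limit read from the data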
# Target sequence (P08659 whole entry, looked up): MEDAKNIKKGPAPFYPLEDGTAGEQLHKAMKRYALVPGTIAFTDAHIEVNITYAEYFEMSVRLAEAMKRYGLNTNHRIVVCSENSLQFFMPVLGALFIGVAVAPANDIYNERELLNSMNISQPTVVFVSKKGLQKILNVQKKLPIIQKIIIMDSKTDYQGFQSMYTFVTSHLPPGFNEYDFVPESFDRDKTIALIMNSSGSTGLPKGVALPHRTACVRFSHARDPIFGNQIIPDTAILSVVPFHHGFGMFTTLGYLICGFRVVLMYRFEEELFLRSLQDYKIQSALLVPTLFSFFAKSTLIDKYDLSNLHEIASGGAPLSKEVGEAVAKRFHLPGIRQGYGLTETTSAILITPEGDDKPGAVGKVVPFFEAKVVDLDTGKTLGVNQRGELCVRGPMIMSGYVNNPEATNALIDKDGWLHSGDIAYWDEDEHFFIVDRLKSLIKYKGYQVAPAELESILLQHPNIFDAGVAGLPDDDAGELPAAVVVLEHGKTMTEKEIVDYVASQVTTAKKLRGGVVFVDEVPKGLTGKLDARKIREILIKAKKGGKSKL
# FLuc stim CS – FLuc activators, initial screening, artefact control for FLuc-dependent activation tests, biochemical, ATPlite luminescence | AID 1027, 2008 | ATPlite luciferase biochemical, 10 min; 0 = ATP-free wells, 1 = DMSO control | activation factor at 10 µM | 200,000 tested, under 10 active | Luciferin 4-monooxygenase (Photinus pyralis), P08659;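 active = luciferase activation factor, scaled between plate controls, of at least 2 with compound at 10 µM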
#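 System: Luciferase/luciferin detection reagent, cell-free biochemical luciferase assay | Medium: PBS buffer for ATP | Dosing: Test compounds dosed from 2 mM stocks in 100% DMSO | Timing: 10 min at ambient temperature | Signal: Luminescence measurement of luciferase light output | Evaluation: Luciferase activation, seen as luminescence increase over controls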
# APP 5'UTR act – activators of APP 5'UTR luciferase reporter, primary screen, SH-SY5Y cells | SH-SY5Y APP 5'UTR luciferase reporter, luminescence; zero percent = DMSO vehicle wells | activation, % at 2 µM | 190,000 compounds, 1% hits | AID 1276, 2008;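 active = activation above a set limit, based on mean plus 3 SD of controls, cut at about 140% in these data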
# A number is an active result; – = inactive; · = no result given.
SMILES,NF-kB expr up,APP transl inh,STAT1 activator,FLuc inh counter,FLuc stim CS,APP 5'UTR act
O=C1CSC(=S)N1Cc1cccnc1,4.81,–,–,–,–,–
CCOC(=O)c1ccc(NC(=O)Cn2cc3c(n2)CCC(C)C3)cc1 (configuration not stated),–,–,–,–,–,–
COc1ccc(N/N=C(\C#N)C(=N)N2CCOCC2)cc1,–,–,–,–,–,–
O=c1cc(-c2ccccc2)[nH]c2ccc(F)cc12,–,92,–,–,–,–
COc1ccccc1NC(=O)N1C2CCCC1CC(NC(=O)c1ccccc1)C2 (configuration not stated),–,–,–,–,–,–
Cc1nc2ccc(-c3nc4ccccc4[nH]3)cc2[nH]1,3.46,–,–,77.2,–,155.3
Cc1cccc(NC(=O)c2ccc(COc3ccc4ccccc4c3)o2)n1,–,–,144.8,–,–,–
COc1ccc(C2C(=O)c3ccccc3C2=O)cc1OC,–,–,–,82,–,–
O=[N+]([O-])c1cc(CN2CCN(c3ccccc3)CC2)c(O)c2ncccc12,–,80,–,–,–,–
Cc1nc2ccc(N=NC3=C(O)CC(C)(C)CC3=O)cc2s1,–,–,–,–,–,–
CC1CC(C)CN(S(=O)(=O)c2ccc(C(C)(C)C)cc2)C1 (configuration not stated),–,–,–,–,–,–
O=C(COC(=O)/C=C/c1ccco1)Nc1cccc([N+](=O)[O-])c1,–,–,–,–,–,–
Cc1nc(-c2ccc(O)c(O)c2)cs1,–,–,–,–,–,–
COC(=O)C(C)Oc1ccc(-c2nccc(-c3cccs3)n2)cc1 (configuration not stated),–,–,–,–,–,–
COc1ccc(/C=N/OCC(=O)N(Cc2ccc(OC)cc2)c2ccccc2C(=O)O)cc1,–,–,–,–,–,–
c1ccc2nc(-c3nc4ccccc4[nH]3)ccc2c1,4.24,–,–,94.5,–,191.9
COc1ccc2oc(=O)c(-c3nnc(N)s3)cc2c1,–,–,–,–,–,–
CN(C)C(=O)c1nnsc1Sc1ccc(Cl)cc1,–,–,–,–,–,–
COc1ccc(-c2csc(N)n2)cc1,–,–,–,–,–,–
CC(=O)c1ccc(NC(=O)c2cnn3ccccc23)cc1,–,–,–,–,–,–
CC(C)(C)SCCNC(=O)CSCc1ccc([N+](=O)[O-])cc1,–,–,–,–,–,–
Nc1nc2ccccc2n1C(=O)CCc1ccccc1,–,–,136,–,–,–
Cc1ccc(C(=O)Cn2nnc3ccccc32)cc1C,4.1,–,143,–,–,–
O=C(O)CCCNC(=O)c1cccc(C(=O)NCCCC(=O)O)n1,–,–,–,–,–,–
CN(C)c1ccc(N/C=C/C(=O)c2ccco2)cc1,–,·,–,96.0,–,·
SMILES,NF-kB expr up,APP transl inh,STAT1 activator,FLuc inh counter,FLuc stim CS,APP 5'UTR act
CCNc1nc(N)c(C(=O)c2ccc(Cl)s2)s1,3.7,–,144,–,–,–
CC(C)(C)C1CCC(C(=O)OCC(=O)N2CCN(C(=O)c3ccco3)CC2)CC1 (configuration not stated),–,–,–,–,–,–
Cc1cc(C)c(C#N)c(Sc2ccccc2N)n1,–,–,139,–,–,–
O=c1[nH]c(CSc2ccccn2)nc2ccccc12,–,–,135,–,–,–
Cc1noc(C)c1COc1cccc(C(=O)OCC(=O)N2CC(=O)Nc3ccccc32)c1,–,93,–,–,–,–
CC(C)COP(=O)(c1ccc(N(C)C)cc1)C(O)c1ccccc1F (configuration not stated),–,–,–,–,–,–
O=C(Nc1nc(-c2ccccn2)cs1)c1ccc2c(c1)OCCO2,–,–,131,79,–,–
Fc1ccc(-c2cn3cc(C(F)(F)F)cc(Cl)c3n2)cc1,7.3,–,139,–,–,168
CC(=O)Nc1ccc(/C=N/N2CCCCC2)cc1,–,–,135,–,–,–
CCc1nnc(NC(=O)CSc2ccc(-c3nc4ccc(C)cc4[nH]3)cn2)s1,–,–,–,58,–,138
Cc1ccc(C)c(NC(=O)c2cnn3ccccc23)c1,–,–,–,–,–,–
Cc1nn(-c2ccccc2)c(N)c1-c1ccccc1,–,–,–,73.3,–,–
Cc1ccc(C(=O)Cn2nnc3ccccc32)cc1,3.3,–,–,–,–,–
O=C(OCn1ncc(Cl)c(Cl)c1=O)c1ccc(F)cc1,–,96.7,–,–,–,–
O=C(N/N=C\c1cccc(OC(=O)c2ccco2)c1)c1ccc2c(c1)OCO2,5.06,–,–,70.4,–,–
Cc1cc(C(=O)OCC(=O)N2c3ccccc3CC2C)c(C)o1 (configuration not stated),–,–,–,–,–,–
CCC(C(=O)OCC(=O)Nc1ccc(C(N)=O)cc1)c1ccccc1 (configuration not stated),–,–,–,–,–,–
COc1ccc(Cl)cc1-c1nc(-c2ccc(NC(=O)c3cccs3)cc2)no1,–,–,129,–,–,–
COc1ccc(NC(=O)CN2C(=O)N(C)Cc3ccccc32)c(C)c1,–,–,–,–,–,–
COc1ccc2[nH]c(=O)c(CNc3ccccc3)cc2c1,–,–,129,–,–,–
O=c1oc2ccccc2cc1-c1nc2c(s1)CCc1ccccc1-2,–,·,–,–,–,·
O=c1c2ccccc2nnn1COc1ccc(F)cc1Cl,–,–,144,–,–,–
CCN(CC)c1ccc(/C=N/NC(=O)c2ccc([N+](=O)[O-])cc2)cc1,–,–,–,–,–,–
Cc1ccc(C(=O)CSc2cnc3ccccc3n2)cc1C,–,–,–,–,–,154
CC(C)c1ccc(-c2nnn(Cc3nc4ccccc4s3)n2)cc1,–,–,–,–,–,–
O=C(Nc1ccc(F)cc1F)c1noc2c1CCC2,–,–,–,–,–,–
COC(=O)c1nn(-c2ccc3c(c2)CCN3C(C)=O)cc1O,–,–,–,94.2,–,–
COc1ccc(/C=C/C(=O)c2ccccc2O)cc1,5,–,–,–,–,–
Cc1c(NC(=O)OC(C)C)sc(=S)n1C,–,–,–,–,–,–
